Screening results as filed in PubChem.
Beta cell apopt: beta cell apoptosis inhibition | INS-1E cytokine-induced death, ATP luminescence, 48 h; percent of positive-control rescue, neutral wells zero | protection from apoptosis, % (no concentration beside the values) | 300,000 tested, 0.8% active;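 active = Every replicate reaches about 75%, or at least half do and their mean reaches it too, limit read from the data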;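 also: 0% = cytokine-treated negative control wells and 100% = positive control rescue; higher means more ATP so stronger rescue from cytokine killing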
CSC inhib: cancer stem cell inhibition. 300,000 tested, 1.1% active. inhibition, % at 7.5 µM. cancer stem cell-like cells viability, luminescence. AID 2717; in the data active = inhibition above about 75%; tested in HMLE shEcad cells
Efflux pump mplx: blocks antifungal efflux pumps in multiplex yeast assay. S. cerevisiae Candida pump triplex, Nile Red efflux. inhibition, % at 10 µM. 330,000 tested, 0.44% active;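 active = plate passing quality check with inhibition over a set limit, or well fluorescence over plate mean plus 4 SD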;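 also: Nile Red retained in pooled yeast measured as flow cytometry median fluorescence; 0% = buffer negative control and 100% = Enniatin B positive control; higher means more Nile Red kept so more efflux inhibition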
WT yeast gro inh: growth inhibition of WT yeast, mitochondrial fusion screen | mitochondrial fusion phenotypic screen, WT strain | inhibition, % at 10 µM | 190,000 tested, 2.1% active; in the data active = inhibition above about 58%; tested in S. cerevisiae
SUMO Mot1 rescue: blocks SUMOylation pathway, rescuing yeast Mot1-301 growth | 320,000 tested, 1% active | growth rescue, % at 18.8 µM | S. cerevisiae Mot1-301 growth rescue, ATP luminescence, 38.5C; percent above DMSO median, 100 means doubled;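 active = every valid replicate shows activation above 250% relative to neutral control wells; inactive = the rest, any valid replicate at or below 250%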;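 also: OY570 slx delta 5 strain wells were the positive control but not used for scaling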
T cruzi repl: T. cruzi replication inhibition; T. cruzi beta-gal in NIH3T3, luminescence, 90 h; inhibition, % (test concentration not listed); 300,000 tested, 1.4% active;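 active = mean inhibition across valid replicates above about 55%, limit read from the data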;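 also: signal also drops with host cell toxicity which is not excluded here; 0% = plate median of DMSO wells and 100% = zero luminescence signal; higher percent means less beta-gal luminescence so fewer parasites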
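System: NIH/3T3 fibroblasts plus reporter T. cruzi. Medium: DMEM plus 2% FBS. Probe or stimulus: 5000 reporter trypomastigotes per well. Compound: single 50 nL compound addition per well in DMSO. Incubation: co-culture of at least 90 h after 3 h attachment. Detection: GalScreen β-gal luminescence, detergent lysis, 60 min. Evaluation: parasite load inhibition, %.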
Numbers without * were called inactive; ? = inconclusive; . = no result given. This is a sample that favours compounds with a hit; in the whole collection about 4.8% have one here.

SMILES | Beta cell apopt | CSC inhib | Efflux pump mplx | WT yeast gro inh | SUMO Mot1 rescue | T cruzi repl
CCN(CC)c1ccc(/C=C2/C(=O)NC(=O)N(CC3CCCO3)C2=O)cc1 (stereo not given) | -8 | 10 | 0 | 7 | 81 | 10
CCC(=NCCO)c1c(O)n(-c2ccccc2)c(=O)[nH]c1=O | -1 | -9 | 0 | -15 | 236 | -11
Cc1ccc(-n2c(-c3cccs3)nc3ccccc3c2=O)cc1 | -9 | 78* | 0 | -6 | -14 | 21
O=[N+]([O-])c1cc(Cl)c(O)c(-[n+]2c(-c3ccccc3)cc(-c3ccccc3)cc2-c2ccccc2)c1 | 14 | -3 | 0 | . | 13 | 24
CN(C)c1ccc(-[n+]2c(-c3ccccc3)cc(-c3ccccc3)cc2-c2ccccc2)cc1 | . | . | . | 77* | . | 61*
CCC[C@H](N[C@@H](CCC)[C@H](O)c1ccccc1)[C@H](O)c1ccccc1 | . | . | 0 | . | -13 | 7
COc1ccc(CNCCc2ccc(Cl)cc2)c(OC)c1OC | 4 | 3 | 0 | . | 12 | 64*
Cc1ccc(N2C(=O)NC(=O)/C(=C/C=C/c3ccco3)C2=O)cc1 | 9 | 79* | -1 | 3 | -15 | -4
CCCCCCCCCCCCCCCC[N+](C)(C)C | 117* | 102* | 1 | . | 240 | 47
Cc1ccc2[nH]c(C)c(CCNCc3cccnc3)c2c1 | -2 | 16 | 0 | . | 3 | 18
c1ccc(-c2cc(-c3ccccc3)[n+](-c3ccccc3)c(-c3ccccc3)c2)cc1 | 113* | 37 | 0 | . | 33 | 42
C=CCN1CCC2(C)c3cc(O)ccc3CC1C2C (stereo not given) | . | -8 | 0 | . | 9 | -13
COC(=O)C1=C(c2c(C)noc2C)C[C@@H]2CC[C@H]1N2C(=O)NCc1ccc(C(F)(F)F)cc1 | 2 | 12 | 0 | . | -1 | .
COc1ccc2c(CN3CC=C(c4ccccc4)CC3)cc(=O)oc2c1 | -1 | 1 | 0 | 37 | -3 | -11
CC/C(=C\C=C\[C@@H]1C=C[C@@H]2CCC[C@H]2[C@@H]1C(=O)c1ccc[nH]1)[C@@H]1O[C@@H]([C@@H](C)C(=O)O)CC[C@@H]1C | 35 | 90* | 0 | 81* | 172 | 65*
CN(CC1COc2ccccc2O1)c1nc(-c2cccnc2)nc2ccccc12 (stereo not given) | -9 | 29 | 0 | 80* | 0 | ?
Cn1cc(C(=O)N2CCCCC2)c2ccccc21 | -8 | -5 | 0 | -20 | 316 | 8
COc1ccc(NC(=O)c2cn(CCC#N)nc2-c2ccccc2)cc1 | -6 | 3 | 0 | . | 12 | -2
O=C1NC(=O)C(=C/C=C/c2coc3ccc(Br)cc3c2=O)C(=O)N1 | -4 | 4 | 3.5* | . | 3 | 3
CCc1ccc(CNCCc2ccc(F)cc2)cc1 | -5 | 40 | 0 | 4 | -1 | 59*
CCOc1ccc(CNCCc2ccc3c(c2)OCO3)cc1 | -7 | 26 | 0 | . | 9 | 67*
COc1cc(OC)c(OC)cc1CNCCc1ccc(OC)c(OC)c1 | -9 | 2 | 0 | 5 | -9 | -4
C[C@]12CCC(=O)C[C@H]1CC[C@@H]1[C@@H]2CC[C@]2(C)C(=O)CC[C@@H]12 | . | . | 0 | . | . | .
c1ccc(-c2[nH]c(-c3ccccc3)[n+](CC3CO3)c2-c2ccccc2)cc1 (stereo not given) | -3 | 26 | 0 | 59* | 0 | -6
O=[N+]([O-])c1ccc(C[n+]2c(-c3ccccc3)cc(-c3ccccc3)cc2-c2ccccc2)cc1 | 14 | 18 | 0 | . | -6 | 52
CCC(=NCc1ccc2c(c1)OCO2)c1c(O)n(C2CCCCC2)c(=O)[nH]c1=O | 17 | 19 | 0 | 62* | -1 | 36
